ChEMBL document CHEMBL3526002, “Tissue distribution and identification of radioactivity components at elimination phase after oral administration of [¹⁴C]CS-1036, an α-amylase inhibitor, to rats” (Drug Metab Dispos, 2013)

Key:
Parameters in all cases: dose 5 mg/kg, dosed compound name [14C]CS-1036, route oral
Settings in all cases: in vivo
[1] = tested on: Cerebrum; test: Drug uptake in albino F344/DuCrlCrlj rat cerebrum assessed as ng equivalent of CS-1036 at 5 mg/kg, po after 168 hrs by liquid scintillation counting; assay type: ADME, organism-based
Procedure, shortened: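 Single oral [14C]CS-1036 at 5 mg/kg was given to male rats (159–167 g; n = 3). Cerebrum was collected after aortic bleeding at 1, 4, 8, 24, 72, 168 or 336 h, weighed, and homogenized in 2 volumes of saline. A 0.5 ml aliquot was solubilized in Soluene-350 and counted by LSC with external-standard correction. Results are in ng equivalent/g tissue from specific activity and sample weight.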

[2] = tested on: Cerebellum; test: Drug uptake in albino F344/DuCrlCrlj rat cerebellum assessed as ng equivalent of CS-1036 at 5 mg/kg, po after 168 hrs by liquid scintillation counting; assay type: ADME, organism-based
[3] = tested on: Blood; test: Drug uptake in albino F344/DuCrlCrlj rat blood assessed as ng equivalent of CS-1036 at 5 mg/kg, po after 168 hrs by liquid scintillation counting; assay type: ADME, organism-based
Procedure, shortened: (§1)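 Male F344/DuCrlCrlj rats (159–167 g; n = 3 per time point) received a single oral dose of [14C]CS-1036 at 5 mg/kg. Blood was taken from the abdominal aorta at 1, 4, 8, 24, 72, 168 and 336 h. Radioactivity was counted by LSC with external-standard efficiency correction. Results were converted to ng equivalent of CS-1036/ml using specific activity and sample volume, and reported as mean + S.D.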

[4] = tested on: Stomach; test: Drug uptake in albino F344/DuCrlCrlj rat stomach at 5 mg/kg, po after 8 hrs by liquid scintillation counting; assay type: ADME, organism-based
[5] = Drug uptake in albino F344/DuCrlCrlj rat urinary bladder assessed as ng equivalent of CS-1036 at 5 mg/kg, po after 24 hrs by liquid scintillation counting; assay type: ADME, organism-based
[6] = tested on: Zone of skin; test: Drug uptake in albino F344/DuCrlCrlj rat skin assessed as ng equivalent of CS-1036 at 5 mg/kg, po after 1 hr by liquid scintillation counting; assay type: ADME, organism-based
[7] = tested on: Thymus; test: Drug uptake in albino F344/DuCrlCrlj rat thymus assessed as ng equivalent of CS-1036 at 5 mg/kg, po after 24 hrs by liquid scintillation counting; assay type: ADME, organism-based
[8] = tested on: Heart; test: Drug uptake in albino F344/DuCrlCrlj rat heart assessed as ng equivalent of CS-1036 at 5 mg/kg, po after 24 hrs by liquid scintillation counting; assay type: ADME, organism-based
[9] = Drug uptake in albino F344/DuCrlCrlj rat thyroid gland at 5 mg/kg, po after 72 hrs by liquid scintillation counting; assay type: ADME, organism-based
[10] = tested on: Heart; test: Drug uptake in albino F344/DuCrlCrlj rat heart at 5 mg/kg, po after 4 hrs by liquid scintillation counting; assay type: ADME, organism-based
[11] = tested on: Adrenal gland; test: Drug uptake in albino F344/DuCrlCrlj rat adrenal gland assessed as ng equivalent of CS-1036 at 5 mg/kg, po after 1 hr by liquid scintillation counting; assay type: ADME, organism-based
[12] = Drug uptake in albino F344/DuCrlCrlj rat bone marrow assessed as ng equivalent of CS-1036 at 5 mg/kg, po after 72 hrs by liquid scintillation counting; assay type: ADME, organism-based
[13] = tested on: Plasma; test: Drug uptake in albino F344/DuCrlCrlj rat plasma assessed as ng equivalent of CS-1036 at 5 mg/kg, po after 4 hrs by liquid scintillation counting; assay type: ADME, organism-based
[14] = tested on: Heart; test: Drug uptake in albino F344/DuCrlCrlj rat heart assessed as ng equivalent of CS-1036 at 5 mg/kg, po after 168 hrs by liquid scintillation counting; assay type: ADME, organism-based
[15] = tested on: Large intestine; test: Drug uptake in albino F344/DuCrlCrlj rat large intestine assessed as ng equivalent of CS-1036 at 5 mg/kg, po after 4 hrs by liquid scintillation counting; assay type: ADME, organism-based
[16] = tested on: Harderian gland; test: Drug uptake in albino F344/DuCrlCrlj rat harderian gland at 5 mg/kg, po after 8 hrs by liquid scintillation counting; assay type: ADME, organism-based
[17] = tested on: Harderian gland; test: Drug uptake in albino F344/DuCrlCrlj rat harderian gland at 5 mg/kg, po after 1 hr by liquid scintillation counting; assay type: ADME, organism-based
[18] = tested on: Small intestine; test: Drug uptake in albino F344/DuCrlCrlj rat small intestine assessed as ng equivalent of CS-1036 at 5 mg/kg, po after 1 hr by liquid scintillation counting; assay type: ADME, organism-based
[19] = tested on: Adrenal gland; test: Drug uptake in albino F344/DuCrlCrlj rat adrenal gland at 5 mg/kg, po after 24 hrs by liquid scintillation counting; assay type: ADME, organism-based
[20] = Drug uptake in albino F344/DuCrlCrlj rat eyeball at 5 mg/kg, po after 168 hrs by liquid scintillation counting; assay type: ADME, organism-based
[21] = tested on: Spleen; test: Drug uptake in albino F344/DuCrlCrlj rat spleen assessed as ng equivalent of CS-1036 at 5 mg/kg, po after 1 hr by liquid scintillation counting; assay type: ADME, organism-based
[22] = tested on: Thymus; test: Drug uptake in albino F344/DuCrlCrlj rat thymus at 5 mg/kg, po after 8 hrs by liquid scintillation counting; assay type: ADME, organism-based
[23] = tested on: Pancreas; test: Drug uptake in albino F344/DuCrlCrlj rat pancreas assessed as ng equivalent of CS-1036 at 5 mg/kg, po after 168 hrs by liquid scintillation counting; assay type: ADME, organism-based
[24] = tested on: Large intestine; test: Drug uptake in albino F344/DuCrlCrlj rat large intestine at 5 mg/kg, po after 336 hrs by liquid scintillation counting; assay type: ADME, organism-based
[25] = tested on: Spleen; test: Drug uptake in albino F344/DuCrlCrlj rat spleen assessed as ng equivalent of CS-1036 at 5 mg/kg, po after 168 hrs by liquid scintillation counting; assay type: ADME, organism-based
[26] = Drug uptake in albino F344/DuCrlCrlj rat epididymis assessed as ng equivalent of CS-1036 at 5 mg/kg, po after 72 hrs by liquid scintillation counting; assay type: ADME, organism-based
[27] = Drug uptake in albino F344/DuCrlCrlj rat thyroid gland assessed as ng equivalent of CS-1036 at 5 mg/kg, po after 72 hrs by liquid scintillation counting; assay type: ADME, organism-based
[28] = tested on: Aorta; test: Drug uptake in albino F344/DuCrlCrlj rat aorta at 5 mg/kg, po after 24 hrs by liquid scintillation counting; assay type: ADME, organism-based
[29] = Drug uptake in albino F344/DuCrlCrlj rat testis assessed as ng equivalent of CS-1036 at 5 mg/kg, po after 8 hrs by liquid scintillation counting; assay type: ADME, organism-based
[30] = tested on: Blood; test: Drug uptake in albino F344/DuCrlCrlj rat blood at 5 mg/kg, po after 24 hrs by liquid scintillation counting; assay type: ADME, organism-based; procedure, shortened: as §1
[31] = Drug uptake in albino F344/DuCrlCrlj rat fat assessed as ng equivalent of CS-1036 at 5 mg/kg, po after 1 hr by liquid scintillation counting; assay type: ADME, organism-based, Adipose tissue
Procedure, shortened: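 Male F344/DuCrlCrlj rats (bought at 7 weeks, acclimatized 5–6 days; 159–167 g; n = 3 per time point) received a single oral dose of [14C]CS-1036 at 5 mg/kg. White adipose tissue was collected after abdominal aortic bleeding at 1, 4, 8, 24, 72, 168 or 336 h. Samples were counted by LSC with external-standard efficiency correction. Results were converted to ng equivalents per g from specific activity and sample weight.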

Radiolabel recovery [1]: 3.11 ngequiv/g
Radiolabel recovery [2]: 3.37 ngequiv/g
Radiolabel recovery [3]: 3.52 ngequiv/ml
Radiolabel recovery [4]: 135 ngequiv/g
Radiolabel recovery [5]: 8.6 ngequiv/g
Radiolabel recovery [6]: 2.2 ngequiv/g
Radiolabel recovery [7]: 5.8 ngequiv/g
Radiolabel recovery [8]: 4.4 ngequiv/g
Radiolabel recovery [9]: 99.1 ngequiv/g
Radiolabel recovery [10]: 36 ngequiv/g
Radiolabel recovery [11]: 3.3 ngequiv/g
Radiolabel recovery [12]: 18.1 ngequiv/g
Radiolabel recovery [13]: 26.7 ngequiv/ml
Radiolabel recovery [14]: 5.9 ngequiv/g
Radiolabel recovery [15]: 6620 ngequiv/g
Radiolabel recovery [16]: 55.9 ngequiv/g
Radiolabel recovery [17]: 30.2 ngequiv/g
Radiolabel recovery [18]: 86500 ngequiv/g
Radiolabel recovery [19]: 81.8 ngequiv/g
Radiolabel recovery [20]: 4.54 ngequiv/g
Radiolabel recovery [21]: 57.2 ngequiv/g
Radiolabel recovery [22]: 43.4 ngequiv/g
Radiolabel recovery [23]: 5.8 ngequiv/g
Radiolabel recovery [24]: 9.86 ngequiv/g
Radiolabel recovery [25]: 6.2 ngequiv/g
Radiolabel recovery [26]: 8.3 ngequiv/g
Radiolabel recovery [27]: 42.7 ngequiv/g
Radiolabel recovery [28]: 35.2 ngequiv/g
Radiolabel recovery [29]: 24.1 ngequiv/g
Radiolabel recovery [30]: 35.7 ngequiv/ml
Radiolabel recovery [31]: 1.53 ngequiv/g
Compound: C[C@H]1O[C@@H](O[C@H]2[C@H](O)[C@@H](O)[C@@H](O[14C@H]3[14C@H](O)[14CH2]N[14C@@H]3[14CH2]O)O[C@@H]2CO)[C@H](O)[C@@H](O)[C@@H]1O
